rCAG binder – binders of r(CAG) RNA repeats, primary screen, biochemical, fluorescence; r(CAG) RNA repeat, TO-PRO-1 dye displacement fluorescence; inhibition, % at 3 µM; 370,000 compounds, 1.3% hits; AID 651821, 2012;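 active = inhibition above the plate cutoff, the mean of all test compounds on that plate plus 3 SD, cut at about 35% in these data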;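 note: 0% = DMSO alone and 100% = 100 µM mitoxantrone as full dye displacement; higher means more dye released from RNA so lower well fluorescence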
Rev-erbA mod – modulators of Rev-erb alpha DNA binding, primary screen, biochemical, FITC-DNA, fluorescence polarization, uHTS; AID 1259318, 2017; Rev-erbα–FITC-DNA binding, 90 min; activity, % at 10 µM; 370,000 compounds, 0.79% hits; Nuclear receptor subfamily 1 group D member 1 (Homo sapiens), P20393;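 active = activity above about 14%, limit read from the data; passing the limit was not always enough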;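 note: 0% = DMSO wells with 35 nM protein and 100% = DMSO wells with 750 nM protein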
Target sequence (P20393 whole entry, looked up): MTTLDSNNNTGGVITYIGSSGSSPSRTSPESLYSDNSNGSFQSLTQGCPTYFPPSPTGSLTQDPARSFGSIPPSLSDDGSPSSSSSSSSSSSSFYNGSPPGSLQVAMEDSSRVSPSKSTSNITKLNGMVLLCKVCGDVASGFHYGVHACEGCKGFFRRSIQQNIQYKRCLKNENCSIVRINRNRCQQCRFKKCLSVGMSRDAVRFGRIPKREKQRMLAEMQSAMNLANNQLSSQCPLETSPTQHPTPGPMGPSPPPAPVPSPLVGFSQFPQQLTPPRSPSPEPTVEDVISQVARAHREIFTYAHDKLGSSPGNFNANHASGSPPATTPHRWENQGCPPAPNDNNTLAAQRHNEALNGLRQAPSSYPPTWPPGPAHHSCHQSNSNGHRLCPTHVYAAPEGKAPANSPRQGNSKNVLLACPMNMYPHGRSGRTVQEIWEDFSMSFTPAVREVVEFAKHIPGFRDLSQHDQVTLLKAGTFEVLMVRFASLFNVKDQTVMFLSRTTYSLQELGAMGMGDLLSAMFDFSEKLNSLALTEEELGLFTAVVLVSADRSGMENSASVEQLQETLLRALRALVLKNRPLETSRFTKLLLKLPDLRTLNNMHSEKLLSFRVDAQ
NR2E3 ag-1 – NR2E3 agonists in two-hybrid cells, primary screen, cell-based, luminescence, CHO-S, Gal4-NCOR/VP16-NR2E3; luciferase; Photoreceptor-specific nuclear receptor (Homo sapiens), Q9Y5X4; 360,000 compounds, 0.35% hits; inhibition of corepressor binding, % at 3.98 µM; AID 602229, 2012;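 active = inhibition above the mean of all tested compounds plus 3 SD, cut at about 70% in these data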;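 note: 0% = DMSO with NR2E3 transfected cells and 100% = cells lacking NR2E3 construct; higher means lower luciferase signal from less NR2E3 corepressor binding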
NR2E3 ag-2 – inhibitors of NR2E3-RetCOR corepressor binding, primary screen, NR2E3 agonist project, biochemical, TR-FRET, GST-NR2E3, biotin-RetCOR | 1536-well | inhibition of corepressor binding, % at 4.78 µM | 320,000 compounds, 0.12% hits | AID 2300, 2010;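 active = percent inhibition above the cutoff of mean plus 3 SD of all tested compounds, set per screening campaign, cut at about 20% in these data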;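 note: 0% = DMSO wells and 100% = biotin wells as full block of FRET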
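System: GST-tagged NR2E3 plus biotinylated RetCOR corepressor; Amount: 1.35 nM GST-tagged NR2E3 final; Dosing: single nominal compound dose of 4.8 µM; Schedule: 5 h incubation at 4 °C; Technique: TR-FRET with europium anti-GST and streptavidin-D2, 340 nm excitation; Controls: biotin wells as high control, 0.6% DMSO wells as low control.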
PG9 Ab binder – binders of HIV-1 gp120 antibody PG9, primary screen, biochemical, TR-FRET; HIV-1 gp120 / PG9 antibody interaction; TR-FRET gp120-PG9 antibody binding; inhibition, % at 6.7 µM; 360,000 compounds, 0.43% hits; in the data active = inhibition above about 8.5%
NR2E3 ag confirm – NR2E3 agonist confirmation in cells, cell-based, luminescence, CHO-S two-hybrid | shares compounds with NR2E3 ag-1 | CHO-S mammalian two-hybrid NR2E3-NCOR, luciferase luminescence | inhibition, % at 3.98 µM | 2,300 compounds, 51% hits | AID 624378, 2012;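 active = average inhibition above a cutoff equal to the mean inhibition of all tested compounds plus one SD, cut at about 70% in these data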;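 note: 0% = DMSO in NR2E3 cells and 100% = DMSO in cells lacking NR2E3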
VP16 counter – GAL4-VP16 reporter modulators, confirmation, counter-screen for NR2E3 agonist project, cell-based, luminescence, CHO-S, high throughput; shares compounds with NR2E3 ag-1; CHO-S GAL4-VP16 luciferase reporter; inhibition, % at 3.98 µM; 2,300 compounds, 29% hits; AID 624379, 2012;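 active = mean inhibition above a cutoff equal to the average over all tested compounds plus one standard deviation, cut at about 70% in these data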;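 note: luciferase from a UAS reporter driven by GAL4-VP16 transactivation; 0% = DMSO with VP16-transfected cells and 100% = DMSO with cells lacking VP16; higher means less reporter light so more repression of VP16 activity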
* = called active by the depositor. Hits are enriched below; roughly 2.6% of the tested compounds scored in any of these assays.

How did Cn1nccc1C(=O)NC1CCCc2c1cnn2-c1ccc(C(C)(C)C)cc1 (stereo not given) do in these assays?
rCAG binder: -10.5; Rev-erbA mod: -4.3; NR2E3 ag-1: 106.0*; NR2E3 ag-2: -0.4; PG9 Ab binder: 0.3; NR2E3 ag confirm: 95.1*; VP16 counter: 83.6*

How did COCCn1c(C)cc(C(=O)COC(=O)c2cc3c(s2)CCC3)c1C do in these assays?
rCAG binder: 2.7; Rev-erbA mod: -21.9; NR2E3 ag-1: -2.9; NR2E3 ag-2: -2.0; PG9 Ab binder: 1.4

Results for CN(C)Cc1c(C(C)(C)O)[nH]c2cc(F)ccc12 ?
rCAG binder: 2.0; Rev-erbA mod: -2.7; PG9 Ab binder: -1.1

What do the screens show for `Cc1sc(NC(=O)/C=C/c2ccc3c(c2)OCO3)nc1-c1ccccc1`?
rCAG binder: 5.0; Rev-erbA mod: 6.8; NR2E3 ag-1: 57.4; NR2E3 ag-2: 4.8; PG9 Ab binder: -2.0; NR2E3 ag confirm: 85.0*; VP16 counter: 31.2

How did COC(=O)c1cc2c(c3c4ccccc4n(S(=O)(=O)c4ccc(C)cc4)c13)C(=O)N(Cc1ccccc1)C2 do in these assays?
rCAG binder: 19.9; Rev-erbA mod: 1.9; PG9 Ab binder: 0.3

Results for Cc1cc(N2C(=O)C(O)=C(C(=O)c3ccco3)C2c2ccc(O)cc2)no1 (stereo not given) ?
rCAG binder: 3.2; Rev-erbA mod: 6.7; NR2E3 ag-1: -33.5; NR2E3 ag-2: 10.1; PG9 Ab binder: 3.0

What do the screens show for `COc1cccc(CNc2ncnc3cc(Cl)ccc23)c1`?
rCAG binder: -6.8; Rev-erbA mod: 6.6; NR2E3 ag-1: 54.3; PG9 Ab binder: 0.2; NR2E3 ag confirm: 83.7*; VP16 counter: 68.1

What do the screens show for `COc1ccccc1CNc1nc(NCc2ccccc2SC)c2sccc2n1`?
rCAG binder: 3.6; Rev-erbA mod: 1.0; NR2E3 ag-1: 80.1*; PG9 Ab binder: 0.3; NR2E3 ag confirm: 85.2*; VP16 counter: 69.7

Results for CCOC1=C/C(=C/c2c(N)n3oc(C)cc3nc2=O)C=CC1=O ?
NR2E3 ag-2: -1.7

Results for COc1ccc(NS(=O)(=O)c2ccc(C(=O)N3CCC(C)CC3)cc2)cc1 ?
rCAG binder: -0.4; Rev-erbA mod: 0.8; NR2E3 ag-1: 56.0; PG9 Ab binder: -0.5; NR2E3 ag confirm: 25.1; VP16 counter: 24.8

Results for Cc1sc2ncnc(NCC(O)c3ccccc3)c2c1C (stereo not given) ?
rCAG binder: -0.2; Rev-erbA mod: -7.3; NR2E3 ag-1: 75.2*; NR2E3 ag-2: 1.8; PG9 Ab binder: 1.1; NR2E3 ag confirm: 70.8*; VP16 counter: 50.6

What do the screens show for `Cc1cccc(NC(=S)N(Cc2ccc(Br)cc2)Cc2ccc(C(=O)O)cc2)c1`?
rCAG binder: 21.4; Rev-erbA mod: 1.9; NR2E3 ag-1: 18.8; NR2E3 ag-2: 4.5; PG9 Ab binder: -1.1

What do the screens show for `CCCCCCCCCCCCCCCC[n+]1ccc(C(N)=O)cc1`?
rCAG binder: 8.9; Rev-erbA mod: 1.1; NR2E3 ag-1: -3.1; NR2E3 ag-2: -1.4; PG9 Ab binder: 0.3

How did COc1ccc(CCNC(=O)c2cc3cc(Cl)ccc3nc2N)cc1OC do in these assays?
NR2E3 ag-1: 66.3; NR2E3 ag confirm: 67.5; VP16 counter: 65.5

How did O=C(Cc1ccc(S(=O)(=O)N2CCOCC2)s1)N1CCN(c2cccc(C(F)(F)F)c2)CC1 do in these assays?
NR2E3 ag-1: 71.8*; NR2E3 ag-2: -0.8; NR2E3 ag confirm: 80.6*; VP16 counter: 60.6

What do the screens show for `O=C(CN(CCO)Cc1ccccc1)N1CCN(S(=O)(=O)c2ccccc2)CC1`?
rCAG binder: 0.8; Rev-erbA mod: -2.2; NR2E3 ag-1: 8.1; PG9 Ab binder: -0.9

What do the screens show for `Cc1ccc(Cl)cc1NC(=O)N(C)CCOC(=O)Nc1cccc(Cl)c1`?
rCAG binder: 1.8; Rev-erbA mod: 4.6; PG9 Ab binder: -1.9

What do the screens show for `CC(C)=CCC/C(C)=C/CN1C(=O)N(c2ccc(F)cc2)[C@H]2C[C@@H](c3ccccc3)[C@@H](C)[C@@H](C(=O)N3CCOCC3)C[C@H]21`?
rCAG binder: 5.5; Rev-erbA mod: 11.8; PG9 Ab binder: -0.8

Results for Cc1ccc(-c2nc(=S)c3c(n2Cc2ccco2)CCCC3)cc1 ?
rCAG binder: 5.1; Rev-erbA mod: 2.4; NR2E3 ag-1: -10.4; PG9 Ab binder: 0.3

Results for CCOc1ccccc1NC(=O)CN1C(=O)NC(Cc2c[nH]c3ccccc23)C1=O (stereo not given) ?
rCAG binder: 2.0; Rev-erbA mod: 6.0; NR2E3 ag-1: -11.5; NR2E3 ag-2: 5.4; PG9 Ab binder: -2.8

How did O=[N+]([O-])c1cc(S(=O)(=O)NCc2ccco2)ccc1NN=Cc1ccccn1 do in these assays?
rCAG binder: -0.7; Rev-erbA mod: -30.6; PG9 Ab binder: -1.7

What do the screens show for `CCc1nnc(NC(=O)c2ccc(S(=O)(=O)N3CCCc4ccccc43)cc2)o1`?
rCAG binder: 23.1; Rev-erbA mod: 9.0; NR2E3 ag-1: 53.7; NR2E3 ag-2: -1.4; PG9 Ab binder: 1.4; NR2E3 ag confirm: 88.4*; VP16 counter: 43.8

How did CNC(=O)C[C@H]1C(=O)N(CCc2ccccc2)C[C@@H]1C do in these assays?
rCAG binder: -0.9; Rev-erbA mod: 3.2; NR2E3 ag-1: -14.9; PG9 Ab binder: 0.6

Results for O=c1[nH]cnc2c1nnn2C1OC(CO)C(O)C1O (stereo not given) ?
rCAG binder: 0.3; Rev-erbA mod: 10.6; NR2E3 ag-1: 48.9; PG9 Ab binder: -0.9; NR2E3 ag confirm: -39.9; VP16 counter: 25.5

Results for CCCCOCCCNC(=O)C[C@H]1C[C@@]2(C(=O)OC)C(=C[C@H](C(C)C)O[C@@H]2C2CC2)N(Cc2ccc(Cl)cc2Cl)C1=O ?
rCAG binder: 6.5; Rev-erbA mod: -3.4

What do the screens show for `CS(=O)(=O)c1ccc(OC[C@@H](O)CN2CCC(C(O)(c3ccccc3)c3ccccc3)CC2)cc1`?
rCAG binder: -2.1; Rev-erbA mod: 2.5

Source: PubChem BioAssay
